# High-throughput results deposited in PubChem by The Scripps Research Institute Molecular Screening Center.
# PfM18AAP inh = PfM18AAP inhibitors, malaria aminopeptidase, primary screen, biochemical, QFRET, recombinant enzyme; M18 aspartyl aminopeptidase (Plasmodium falciparum 3D7); H-Glu-NHMec fluorogenic cleavage; inhibition, % at 7.35 µM; actives 1.2% (n = 290,000);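 active = inhibition above the campaign mean inhibition over all tested compounds plus 3 SD, cut at about 28% in these data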
# sPLA2-III inh = human group III sPLA2 inhibitors, primary screen, biochemical, QFRET, BODIPY PC-A2 liposome substrate. actives 0.56% (n = 370,000). inhibition, % at 12.2 µM. QFRET BODIPY PC-A2 liposome hydrolysis, fluorescence. Group 3 secretory phospholipase A2 (Homo sapiens), Q9NZ20;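 active = inhibition above mean plus 3 SD of compounds lying within the high and low control bounds, cut at about 19% in these data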
# Target sequence (Q9NZ20 whole entry, looked up): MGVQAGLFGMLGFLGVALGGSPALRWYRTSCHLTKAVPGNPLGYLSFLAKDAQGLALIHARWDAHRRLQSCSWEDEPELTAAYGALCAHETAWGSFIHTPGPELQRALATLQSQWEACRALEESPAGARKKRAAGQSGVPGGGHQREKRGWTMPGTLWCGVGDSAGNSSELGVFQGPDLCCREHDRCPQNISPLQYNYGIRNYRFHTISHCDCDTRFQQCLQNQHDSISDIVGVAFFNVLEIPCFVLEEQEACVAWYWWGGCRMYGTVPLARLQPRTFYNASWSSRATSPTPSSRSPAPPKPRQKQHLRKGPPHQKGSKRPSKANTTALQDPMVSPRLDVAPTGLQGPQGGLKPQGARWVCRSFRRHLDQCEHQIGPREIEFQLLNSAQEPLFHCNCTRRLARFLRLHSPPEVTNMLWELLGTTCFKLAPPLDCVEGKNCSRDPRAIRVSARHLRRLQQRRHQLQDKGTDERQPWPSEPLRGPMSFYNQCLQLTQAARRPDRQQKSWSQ
# VIM-2 inhibitor = VIM-2 metallo-beta-lactamase inhibitors, primary screen, biochemical, epi-absorbance readout, Pseudomonas aeruginosa enzyme. purified VIM-2, nitrocefin hydrolysis, epi-absorbance fluorescence. inhibition, % at 5.6 µM. actives 0.89% (n = 290,000);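 active = inhibition above the mean of all tested compounds plus 3 SD, cutoff set per screening run, cut at about 7.5% in these data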;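 also: red hydrolysis product quenches plate fluorescence so inhibitors raise well fluorescence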
# IMP-1 inhibitor = IMP-1 metallo-beta-lactamase inhibitors, primary screen, biochemical, epi-absorbance readout, Pseudomonas aeruginosa enzyme. metallo-beta-lactamase IMP-1 (Pseudomonas aeruginosa). purified IMP-1, nitrocefin hydrolysis, epi-absorbance fluorescence. inhibition, % at 5.6 µM. actives 0.45% (n = 290,000);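 active = inhibition above the mean plus 3 SD of all compounds in the same screening run, cut at about 4.5% in these data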
#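 assay system = purified recombinant IMP-1 metallo-beta-lactamase enzyme | schedule = 15 min preincubation plus 25 min reaction at 25 °C | signal = Epi-absorbance fluorescence, 480 nm excitation, 530 nm emission | read-out basis = percent inhibition from optical density relative to buffer-blank wells | controls = IMP-1 with DMSO as 0%, enzyme-free DMSO as 100%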
# A number is an active result; - = inactive; . = no result given. In the library only some 2.4% were active in any assay of this set; here they are far more common.
SMILES,PfM18AAP inh,sPLA2-III inh,VIM-2 inhibitor,IMP-1 inhibitor
CC1(c2ccccc2)NC(=O)N(CC(=O)NCC2CCCO2)C1=O (stereo not given),.,-,.,.
O=C(O)c1ccc(N=Nc2c(O)[nH]c3ccc(Br)cc23)cc1,-,-,-,-
CC(C)(C)OC(=O)C[C@H]1C/C=C\C[C@@H](CC(=O)N(CCO)Cc2ccccc2)C(=O)NC[C@@H](c2ccccc2)OC1=O,.,-,.,.
Cc1ccc2nc(CSc3nc(C)nc4c3oc3ccccc34)[nH]c2c1,.,-,.,.
Cc1ccc(/C=C2\SC(=S)N(C3CCS(=O)(=O)C3)C2=O)cc1 (stereo not given),-,-,-,-
COc1cc(NC(=O)C(=O)NCCN2CCNCC2)c(OC)cc1Cl,-,-,10,-
COc1ccc2c(c1)Cc1sc(NC(=O)c3ccco3)nc1-2,-,-,-,-
Cc1ccc(C(=O)N/C(=C\c2ccco2)C(=O)NCCCn2ccnc2)cc1,-,-,-,8.8
S=c1nc[nH]c2c1[nH]c1ccccc12,-,-,-,-
Cc1ccc(CN2CCCCC(NC(=O)c3cccc([N+](=O)[O-])c3)C2=O)cc1 (stereo not given),.,-,.,.
Cc1ccc(SCc2ccc(C(=O)Nc3cccnc3)cc2)cc1,-,-,-,15
CC(C)(C)C(=O)Nc1nnc(SCC(=O)NCc2ccco2)s1,-,-,8.6,-
COCCN=C1S/C(=C\c2cc(C)n(-c3ccc(F)cc3F)c2C)C(=O)N1C,.,-,.,.
Nc1c(C(=O)N2CCOCC2)sc2nc3c(cc12)CCCC3,30.5,-,-,-
CC(C)(C)NC(=O)C(c1ccc(-c2ccccc2)cc1)n1c(=O)c(-c2ccco2)nc2ccccc21 (stereo not given),.,-,.,.
NC(c1csc(NC(=O)Nc2cccc(Cl)c2)n1)C1CCCCC1 (stereo not given),.,-,.,.
COC(=O)C[C@H]1C=C[C@@H](NC(=O)NC2CCCCC2)[C@@H](CO)O1,.,-,.,.
Cn1nnnc1SCc1ccc(CSc2nnnn2C)cc1,-,-,-,-
Cc1ccccc1-n1c(-c2csc(C)c2C)n[nH]c1=S,-,-,11,-
CCNc1nc(NCC)nc(OCCOC(C)=O)n1,-,-,-,4.9
CCCCNC(=O)CSc1cc(=O)n(C)c2ccccc12,-,-,-,6.1
Cc1ccc(C)c(CSc2nnc([C@@H]3CCCN3)o2)c1,-,-,-,5.0
Cc1ccccc1CS(=O)(=O)CCC(=O)NCCCN1CCN(c2ccccc2F)CC1,-,-,-,-
COC1=C(Nc2ccccc2OC)C(=O)c2ccccc2C1=O,-,-,10.0,-
CCOc1ccc(N2C(=O)C3Sc4[nH]c(=O)sc4C(/C=C/c4ccccc4)C3C2=O)cc1 (stereo not given),-,-,-,8.0
SMILES,PfM18AAP inh,sPLA2-III inh,VIM-2 inhibitor,IMP-1 inhibitor
Cc1ccc(-c2csc(NC(=O)c3ccc(Br)cc3)c2C(=O)O)cc1,-,-,-,-
O=C(Nc1ccc(OC(F)(F)F)cc1)c1cc(S(=O)(=O)N2CCCCC2)ccc1N1CCOCC1,.,-,.,.
CC(=O)COC(=O)c1ccc2noc(-c3ccccc3)c2c1,30,-,-,-
Cc1ccccc1C(=O)NC1CCN(C(=O)N(c2ccccc2)c2ccccc2)CC1,-,-,-,4.6
O=C(C[n+]1cccc(/C=N/O)c1)N1CCCCCC1,-,-,-,-
Cc1cc(C)nc(NC(=S)NC(=O)c2ccccc2)n1,-,-,8.4,-
COc1cccc(CNC(=O)[C@@H]2CCCN2C(=O)[C@@H]2CCCN2C(=O)c2ccc(Cl)cc2)c1,.,-,.,.
O=C1/C(=C/c2ccco2)SC(=S)N1CC1CCCO1 (stereo not given),-,-,-,5.4
CCN=c1scc(C)n1/N=C/c1cc(Br)c(O)c(OC)c1,35,-,-,-
Cc1cccc(Cn2cc(COC(=O)N3CCCC3)nn2)c1,.,-,.,.
COc1ccccc1-c1ccc(/C=C2\C=CC(=O)O2)o1,-,-,-,5.4
CN(C(=O)CN1CCN(c2ccccc2F)CC1)C1CCCc2ccccc21 (stereo not given),-,-,-,-
CC(C)C[C@H]1CNC(=O)C(=O)N1C[C@H](Cc1ccc(O)cc1)NC(=O)Cc1ccccc1,.,-,.,.
Cc1cc(=O)n2c3ccccc3n(C)c2n1,-,-,10,-
C[C@@H]1CN([C@H](C)CO)C(=O)CCCn2cc(nn2)CO[C@H]1CN(C)C(=O)Nc1ccccc1C(F)(F)F,.,-,.,.
O=C(NN1C(=O)/C(=C/c2ccc(O)c(O)c2)SC1=S)c1ccccc1,65,-,-,-
c1ccc(COc2ncnc3c2ncn3CCCN2CCN(c3ncccn3)CC2)cc1,.,-,.,.
CS(=O)(=O)N1CCC[C@]2(CC[C@@H](CCC#N)O2)C1,.,-,.,.
Cc1ccc(-c2nc(N3CCN(C)CC3)c3ccccc3n2)cc1,-,-,-,-
CNC(=S)NCCc1ccccc1,-,-,-,-
COc1ccc(/C(=C/Nc2cccc(Br)c2)C(C)=O)cc1OC,-,-,9.9,-
CCOc1ccc(NC(=O)CSc2ncn[nH]2)c([N+](=O)[O-])c1,29.9,-,-,-
CC(C)n1c(SCC(=O)NCc2ccco2)nnc1C1CC1,28.1,-,-,-
COC(=O)[C@]12C[C@H](CC(=O)N3CCCC3)C(=O)N(Cc3ccc(Cl)cc3Cl)C1=C[C@H](C(C)(C)C)O[C@@H]2C,.,-,.,.
CC1CCCCC1NC(=O)c1cccc(S(=O)(=O)N2CCN(Cc3ccccc3)CC2)c1 (stereo not given),.,-,.,.
SMILES,PfM18AAP inh,sPLA2-III inh,VIM-2 inhibitor,IMP-1 inhibitor
C#CCOCCOCCOCCNc1nc(N2CCN(C(=O)[C@H](CCC(=O)O)n3cc(C(N)Cc4ccc(O)cc4)nn3)CC2)nc(N2CCN(C(=O)[C@H](CCC(=O)O)n3cc(C(N)[C@H](C)CC)nn3)CC2)n1 (stereo not given in full),-,.,-,5.2
Nn1c(SCc2c(Cl)cccc2Cl)nnc1-c1n[nH]c2c1CCC2,.,-,.,.
COc1ccc2c(c1)[C@H]1[C@H](CO2)[C@H](c2ccccc2)[C@]2(C)C(=O)Nc3cc(F)ccc3C(=O)N12,.,-,.,.
O=C(Nc1cc(C(F)(F)F)ccc1N1CCOCC1)C1Cc2ccccc2CN1C(=O)c1ccco1 (stereo not given),-,-,-,5.6
CCOc1cc(-c2nc3ccccn3c2NCC2CCCO2)ccc1O (stereo not given),30,-,-,-
COc1cc(/C=N/NC(=S)NC2CC3CCC2C3)ccc1O (stereo not given),-,-,-,-
